The nature of series [1]: Cytotoxicity against human A549 cells assessed as reduction in cell viability after 48 hrs by alamar blue assay. Type of series: cell-based.
Series [2] in a line: Selectivity index, ratio of CC50 for cytotoxicity against human A549 cells to IC50 for antiviral activity against Human adenovirus 5 infected in 293beta5 cells assessed as inhibition of plaque formation after 7 days. Type of series: toxicity, cell-based. The note with it: read-out: Ratio CC50/IC50.
Series [3] concerns Human adenovirus 5. The series can be described thus: Antiviral activity against Human adenovirus 5 infected in 293beta5 cells assessed as inhibition of plaque formation incubated for 7 days by GFP reporter gene assay. The series is classed as functional, organism-based. The note with it: Human mastadenovirus C, 293beta5, 168 h. In short, it runs like this: (§1)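 HAdV5-GFP plaque assay in 293β5 cells at low MOI. Inhibition is expressed as percent of the infected control, with single-dose screening at 10 μM. Compounds giving >90% inhibition went on to IC50 determination. Values are means ± SD of triplicate samples from three independent experiments.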

In series [4] the test system is Human adenovirus 5. The series can be described thus: Antiviral activity against Human adenovirus 5 infected in 293beta5 cells assessed as inhibition of plaque formation at 10 uM incubated for 7 days by GFP reporter gene assay relative to control. The series is classed as functional. Particulars: Human mastadenovirus C, 293beta5, 168 h. In short, it runs like this: as §1
In general terms: In a reporter assay the amount or activity of a reporter protein is the signal.

Some results are limits rather than exact numbers.

One may read the CC50 as the concentration giving 50% cytotoxicity. As usually defined, the IC50 is the midpoint of a concentration-inhibition curve. What is called inhibition is how much of the control response was suppressed. As for `CC(C)(NC(=O)c1cc(Cl)ccc1O)c1ccc(F)cc1`, in series [1], the CC50 at 48 h is above 200 µM. Besides, the selectivity ratio at 168 h in series [2] is above 57.8. Further, the IC50 with Human adenovirus 5 [3] worked out at 3.46 µM. Besides, the inhibition at 10 µM with Human adenovirus 5 [4] amounted to 100%.
Turning to `CC(C)[C@H](NC(=O)c1cc(Cl)ccc1O)C(=O)Nc1cc(C(F)(F)F)cc(C(F)(F)F)c1`, the CC50 at 48 h in series [1] stood at 30.9 µM. Also, in series [2], the selectivity ratio at 168 h was determined as 77.4. In the series on Human adenovirus 5 [3], the IC50 amounted to 0.4 µM.
Turning to `O=C(Nc1ccc(F)c(F)c1)c1cc(Cl)ccc1O`, the CC50 at 48 h in series [1] amounted to 8 µM. Besides, the selectivity ratio at 168 h in series [2] was found to be 29.6. In the series on Human adenovirus 5 [3], the IC50 turned out to be 0.27 µM. Moreover, in the series on Human adenovirus 5 [4], the inhibition at 10 µM was found to be 100%.
With `O=C(NCc1ccc([N+](=O)[O-])cc1Cl)c1cc(Cl)ccc1O`, in series [1], the 50% cytotoxic concentration (CC50) at 48 h stood at 51.4 µM. Further, in series [2], the selectivity ratio at 168 h came to 36.7. The IC50 in the series on Human adenovirus 5 [3] was 1.4 µM. Also, in the series with Human adenovirus 5 [4], the inhibition at 10 µM was 100%.
Regarding `O=C(NCc1ccc(C(F)(F)F)c(F)c1)c1cc(Cl)ccc1O`, in series [1], the CC50 at 48 h amounted to 22.3 µM. Besides, in series [2], the selectivity ratio at 168 h was found to be 15.9. Further, the IC50 in the series on Human adenovirus 5 [3] stood at 1.4 µM.
The corresponding values for `CC(C)[C@H](NC(=O)c1cc(Cl)ccc1O)C(=O)Nc1cc(F)cc(C(F)(F)F)c1` are 43 µM, 65.2 and 0.66 µM.
With `CS(=O)(=O)Nc1ccc(Cl)cc1C(=O)NCC(=O)Nc1ccc([N+](=O)[O-])cc1Cl`, the CC50 at 48 h in series [1] turned out to be 141 µM. In series [2], the selectivity ratio at 168 h was determined as 14.6. Moreover, the IC50 in the series with Human adenovirus 5 [3] stood at 9.65 µM.
Take `O=C(NCc1ccc(C(F)(F)F)cc1)c1cc(Cl)ccc1O`: the CC50 at 48 h in series [1] was 23.9 µM. For the same compound, in series [2], the selectivity ratio at 168 h was found to be 9.2. Also, in the series with Human adenovirus 5 [3], the IC50 came to 2.59 µM.
Regarding `C[C@H](NC(=O)c1cc(Cl)ccc1O)c1ccccc1`, in series [1], the CC50 at 48 h worked out at 199 µM. Moreover, the selectivity ratio at 168 h in series [2] is 78.5. Besides, the IC50 with Human adenovirus 5 [3] was found to be 2.54 µM. Also, the inhibition at 10 µM in the series on Human adenovirus 5 [4] was found to be 100%.
Turning to `O=C(CNC(=O)c1cc(Cl)ccc1O)Nc1ccc([N+](=O)[O-])cc1Cl`, the CC50 at 48 h in series [1] came out at 129 µM. Besides, the selectivity ratio at 168 h in series [2] stood at 53.2. Also, the IC50 in the series with Human adenovirus 5 [3] worked out at 2.43 µM. Besides, in the series with Human adenovirus 5 [4], the inhibition at 10 µM was found to be 100%.
Turning to `O=C(Cc1cc(Cl)ccc1O)Nc1ccc([N+](=O)[O-])cc1Cl`, in the series on Human adenovirus 5 [4], the inhibition at 10 µM came to 0%.
For the compound `O=C(Nc1cc([N+](=O)[O-])ccc1F)c1cc(Cl)ccc1O`, the CC50 at 48 h in series [1] turned out to be 8.1 µM. Moreover, in series [2], the selectivity ratio at 168 h is 26.2. Further, in the series on Human adenovirus 5 [3], the IC50 amounted to 0.31 µM. In the series on Human adenovirus 5 [4], the inhibition at 10 µM is 100%.
`Cc1ccc(O)c(C(=O)Nc2cc(F)cc(C(F)(F)F)c2)c1`: the CC50 at 48 h in series [1] was found to be 15.2 µM. Besides, the selectivity ratio at 168 h in series [2] stood at 23.3. The IC50 in the series on Human adenovirus 5 [3] was determined as 0.65 µM.
The corresponding values for `O=C(NCCc1ccc(F)cc1)c1cc(Cl)ccc1O` are 154 µM, 39.1 and 3.94 µM.
In the case of `O=C(N[C@@H](Cc1ccccc1)C(=O)Nc1ccc([N+](=O)[O-])cc1Cl)c1cc(Cl)ccc1O`, the CC50 at 48 h in series [1] worked out at 15.2 µM. Also, the IC50 with Human adenovirus 5 [3] was 7 µM. Also, the inhibition at 10 µM in the series with Human adenovirus 5 [4] stood at 100%.
For the compound `O=C(NCc1ccc(Cl)cc1Cl)c1cc(Cl)ccc1O`, in series [1], the CC50 at 48 h was 30.9 µM. In addition, the selectivity ratio at 168 h in series [2] was 17.9. Moreover, the IC50 in the series with Human adenovirus 5 [3] amounted to 1.73 µM.
The corresponding values for `O=C(NCc1ccc(F)cc1Cl)c1cc(Cl)ccc1O` are 30.9 µM, 12.1 and 2.56 µM.
Turning to `CN(Cc1ccc(F)cc1)C(=O)c1cc(Cl)ccc1O`, the inhibition at 10 µM with Human adenovirus 5 [4] was 0%.
On to `O=C(NCc1cc(F)cc(C(F)(F)F)c1)c1cc(Cl)ccc1O`, for which the CC50 at 48 h in series [1] was found to be 36.3 µM. The selectivity ratio at 168 h in series [2] was 15.1. In the series with Human adenovirus 5 [3], the IC50 was 2.4 µM.
For `CC(C)(C)OC(=O)CC[C@H](NC(=O)c1cc(Cl)ccc1O)C(=O)Nc1ccc([N+](=O)[O-])cc1Cl`, in that order: 22.9 µM, 34.2 and 0.67 µM.
As to `O=C(NCc1ccc(C(F)(F)F)cc1F)c1cc(Cl)ccc1O`, in series [1], the CC50 at 48 h is 45.6 µM. In series [2], the selectivity ratio at 168 h is 34.6. Also, the IC50 with Human adenovirus 5 [3] was found to be 1.32 µM.
As to `O=C(Nc1cc(F)cc(C(F)(F)F)c1)c1cccc(Cl)c1`, the CC50 at 48 h in series [1] is 38.6 µM. In addition, the selectivity ratio at 168 h in series [2] worked out at 6.9. Moreover, the IC50 in the series with Human adenovirus 5 [3] was 5.61 µM.
Consider `O=C(Nc1cc(F)cc(C(F)(F)F)c1)c1ccccc1O`, for which the CC50 at 48 h in series [1] is 16.3 µM. The selectivity ratio at 168 h in series [2] stood at 15.2. In addition, the IC50 with Human adenovirus 5 [3] was 1.07 µM.
For `O=C(NCc1ccc(Cl)cc1)c1cc(Cl)ccc1O`, in that order: 27.1 µM, 7.6 and 3.57 µM.
For `C[C@H](NC(=O)c1cc(Cl)ccc1O)C(=O)Nc1ccc([N+](=O)[O-])cc1Cl`, in that order: 100 µM, 26 and 3.85 µM.
In the case of `O=C(Nc1cc(C(F)(F)F)cc(C(F)(F)F)c1)c1cc(Cl)ccc1O` [IMD-0354], the CC50 at 48 h in series [1] worked out at 4.1 µM. The selectivity ratio at 168 h in series [2] came to 68.3. In the series with Human adenovirus 5 [3], the IC50 was 0.06 µM. Besides, the inhibition at 10 µM in the series with Human adenovirus 5 [4] is 100%.
With `O=C(Cc1cc(Cl)ccc1O)Nc1cc(F)cc(C(F)(F)F)c1`, the cytotoxic concentration (CC50) at 48 h in series [1] turned out to be 23.7 µM. Also, the selectivity ratio at 168 h in series [2] turned out to be 4.8. Also, the IC50 in the series on Human adenovirus 5 [3] came out at 4.92 µM.
In the case of `C[C@@H](NC(=O)c1cc(Cl)ccc1O)c1ccccc1`, in series [1], the CC50 at 48 h was 84.6 µM. Moreover, in the series with Human adenovirus 5 [4], the inhibition at 10 µM was 100%.
In the case of `Cc1ccc(CNC(=O)c2cc(Cl)ccc2O)cc1`, the CC50 at 48 h in series [1] was determined as 87.7 µM. Also, the selectivity ratio at 168 h in series [2] turned out to be 10.8. Moreover, in the series on Human adenovirus 5 [3], the IC50 was determined as 8.12 µM.
Take `C[C@@H](NC(=O)c1cc(Cl)ccc1O)c1ccc(F)cc1`: the CC50 at 48 h in series [1] is above 200 µM. For the same compound, the selectivity ratio at 168 h in series [2] is above 66.2. Further, in the series with Human adenovirus 5 [3], the IC50 is 3.02 µM. Moreover, the inhibition at 10 µM with Human adenovirus 5 [4] turned out to be 100%.
Take `O=C(N[C@@H](Cc1ccccc1)C(=O)Nc1cc(C(F)(F)F)cc(C(F)(F)F)c1)c1cc(Cl)ccc1O`: the CC50 at 48 h in series [1] turned out to be 17.9 µM. Besides, in series [2], the selectivity ratio at 168 h was 44.9. For the same compound, the IC50 in the series with Human adenovirus 5 [3] was 0.4 µM.
The corresponding values for `CC(C)[C@H](NC(=O)c1cc(Cl)ccc1O)C(=O)Nc1ccc(F)c(F)c1` are 95 µM, 32.1 and 2.96 µM.
In the case of `O=C(NCc1ccc([N+](=O)[O-])cc1)c1cc(Cl)ccc1O`, the CC50 at 48 h in series [1] is 175 µM. Besides, in series [2], the selectivity ratio at 168 h stood at 26.7. Besides, in the series on Human adenovirus 5 [3], the IC50 worked out at 6.56 µM.
As for `C[C@@H](NC(=O)c1cc(Cl)ccc1O)c1ccc(Cl)cc1`, the CC50 at 48 h in series [1] was 31.1 µM. Besides, in the series on Human adenovirus 5 [4], the inhibition at 10 µM turned out to be 100%.
`O=C(Nc1ccc([N+](=O)[O-])c(Cl)c1)c1cc(Cl)ccc1O`: the IC50 in the series with Human adenovirus 5 [3] was 1 µM. Also, the inhibition at 10 µM with Human adenovirus 5 [4] is 100%.

The record behind these values is ChEMBL document CHEMBL4402567, “Structure-Activity Relationship Studies on Diversified Salicylamide Derivatives as Potent Inhibitors of Human Adenovirus Infection” (J Med Chem, 2020).
